Broadly, the Ki is a measure of affinity in units of concentration, obtained from inhibition or displacement.

The record followed here is ChEMBL document CHEMBL4371071, “Muscarinic agonist, (±)-quinuclidin-3-yl-(4-fluorophenethyl)(phenyl)carbamate: High affinity, but low subtype selectivity for human M1 - M5 muscarinic acetylcholine receptors” (Bioorg Med Chem Lett, 2019).

Assay [1] deals with T1, Muscarinic acetylcholine receptor M1 (Homo sapiens) (UniProt P11229).
T1 sequence (whole entry): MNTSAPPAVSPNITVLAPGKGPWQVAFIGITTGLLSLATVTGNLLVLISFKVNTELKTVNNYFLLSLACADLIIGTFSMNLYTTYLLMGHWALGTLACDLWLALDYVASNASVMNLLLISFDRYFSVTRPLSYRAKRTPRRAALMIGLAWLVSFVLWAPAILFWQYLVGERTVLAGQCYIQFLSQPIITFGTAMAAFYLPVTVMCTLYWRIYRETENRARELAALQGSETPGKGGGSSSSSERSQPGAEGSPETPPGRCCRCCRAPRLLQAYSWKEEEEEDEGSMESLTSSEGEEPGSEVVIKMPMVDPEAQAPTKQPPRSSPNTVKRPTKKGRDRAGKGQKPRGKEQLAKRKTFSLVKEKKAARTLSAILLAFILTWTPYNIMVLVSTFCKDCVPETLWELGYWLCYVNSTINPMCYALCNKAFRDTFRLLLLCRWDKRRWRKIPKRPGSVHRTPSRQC
The conditions noted are these: CHO, at 100 µM.

The species named for assay [2] is Homo sapiens. As to the kind of experiment: Selectivity ratio of Ki for displacement of [3H]NMS from human M2 AChR expressed in CHO cell membranes to Ki for displacement of [3H]NMS from human M3 AChR expressed in CHO cell membranes.
Assay [3] addresses Muscarinic acetylcholine receptor M3 (Homo sapiens, UniProt P20309). As to the kind of experiment: Displacement of [3H]NMS from human M3 AChR expressed in CHO cell membranes after 1 to 2 hrs by liquid scintillation spectrometry method. The assay is classed as cell-based. Background: In a radioligand displacement assay an active substance lowers the binding of a labelled ligand.

Assay [4] concerns the target T2, Muscarinic acetylcholine receptor M2 (Homo sapiens) (UniProt P08172).
T2 sequence (whole entry): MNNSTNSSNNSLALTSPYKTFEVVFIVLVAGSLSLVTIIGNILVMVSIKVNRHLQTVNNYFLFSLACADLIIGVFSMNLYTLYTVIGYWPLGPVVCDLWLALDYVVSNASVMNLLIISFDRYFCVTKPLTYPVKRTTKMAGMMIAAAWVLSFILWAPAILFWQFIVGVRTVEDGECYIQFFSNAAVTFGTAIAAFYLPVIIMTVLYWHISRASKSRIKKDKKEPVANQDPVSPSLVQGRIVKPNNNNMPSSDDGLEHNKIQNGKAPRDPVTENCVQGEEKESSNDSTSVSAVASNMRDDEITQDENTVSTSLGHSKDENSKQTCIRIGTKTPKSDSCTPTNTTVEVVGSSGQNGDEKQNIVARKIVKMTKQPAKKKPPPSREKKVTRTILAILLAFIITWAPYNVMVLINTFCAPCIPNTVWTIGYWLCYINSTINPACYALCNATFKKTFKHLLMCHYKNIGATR
In words: Displacement of [3H]NMS from human M2 AChR expressed in CHO cell membranes at 100 uM after 1 to 2 hrs by liquid scintillation spectrometry method relative to control. The method in brief: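 CHO membranes expressing the human subtype (20 µg protein/well) with 0.3 nM [3H]NMS and analog (1 nM–100 µM) in 50 mM Tris-HCl pH 7.4, 2 h at 25 °C. Filtered on GF/B, washed, counted by scintillation. IC50 taken from curves to give Ki; three independent experiments in duplicate.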

For assay [5], the species on record is Homo sapiens. As to the kind of experiment: Selectivity ratio of Ki for displacement of [3H]NMS from human M1 AChR expressed in CHO cell membranes to Ki for displacement of [3H]NMS from human M5 AChR expressed in CHO cell membranes.
Assay [6] concerns the target T3, Muscarinic acetylcholine receptor M2 (Homo sapiens, UniProt P08172).
T3 sequence (P08172 whole entry): T2 sequence (whole entry)
As to the kind of experiment: Displacement of [3H]NMS from human M2 AChR expressed in CHO cell membranes after 1 to 2 hrs by liquid scintillation spectrometry method. The method in brief:
(§1)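 CHO membranes expressing the human subtype (20 µg protein/well) with 0.3 nM [3H]NMS and analog (1 nM–100 µM) in 50 mM Tris-HCl pH 7.4, 2 h at 25 °C. […] Filtered on GF/B, washed, counted by scintillation. IC50 taken from curves to give Ki; three independent experiments in duplicate.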

The target of assay [7] is T4, Muscarinic acetylcholine receptor M4 (Homo sapiens) (UniProt P08173).
T4 sequence (whole entry): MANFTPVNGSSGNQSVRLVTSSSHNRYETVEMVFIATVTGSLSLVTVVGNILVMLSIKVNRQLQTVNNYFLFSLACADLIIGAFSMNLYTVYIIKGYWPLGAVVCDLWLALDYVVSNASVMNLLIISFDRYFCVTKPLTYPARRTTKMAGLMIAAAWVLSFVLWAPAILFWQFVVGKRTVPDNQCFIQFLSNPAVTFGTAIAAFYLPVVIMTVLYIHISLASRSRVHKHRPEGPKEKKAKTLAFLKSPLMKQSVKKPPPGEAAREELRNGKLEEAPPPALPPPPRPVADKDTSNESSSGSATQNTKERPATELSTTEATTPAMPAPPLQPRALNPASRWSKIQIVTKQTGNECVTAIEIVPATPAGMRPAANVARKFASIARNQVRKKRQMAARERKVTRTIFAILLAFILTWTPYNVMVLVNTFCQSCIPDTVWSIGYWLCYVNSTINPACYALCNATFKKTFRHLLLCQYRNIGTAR
As to the kind of experiment: Displacement of [3H]NMS from human M4 AChR expressed in CHO cell membranes at 100 uM after 1 to 2 hrs by liquid scintillation spectrometry method relative to control. A digest of the protocol: as §1

The target of assay [8] is T5, Muscarinic acetylcholine receptor M5 (Homo sapiens, UniProt P08912).
T5 sequence (P08912 whole entry): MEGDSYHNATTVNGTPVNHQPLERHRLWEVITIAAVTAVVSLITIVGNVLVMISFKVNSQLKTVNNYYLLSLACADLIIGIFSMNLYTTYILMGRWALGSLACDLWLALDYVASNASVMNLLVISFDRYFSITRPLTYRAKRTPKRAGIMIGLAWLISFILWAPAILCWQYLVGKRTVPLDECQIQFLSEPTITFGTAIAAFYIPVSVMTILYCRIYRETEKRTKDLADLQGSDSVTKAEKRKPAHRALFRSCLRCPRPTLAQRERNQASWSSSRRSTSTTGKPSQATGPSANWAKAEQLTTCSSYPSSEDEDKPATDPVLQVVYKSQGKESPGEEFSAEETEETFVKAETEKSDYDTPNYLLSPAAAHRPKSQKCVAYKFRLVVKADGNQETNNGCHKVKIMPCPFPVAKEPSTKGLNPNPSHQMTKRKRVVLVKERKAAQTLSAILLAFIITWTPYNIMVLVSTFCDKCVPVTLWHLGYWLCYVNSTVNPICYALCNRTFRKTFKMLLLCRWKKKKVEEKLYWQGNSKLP
In words: Displacement of [3H]NMS from human M5 AChR expressed in CHO cell membranes after 1 to 2 hrs by liquid scintillation spectrometry method. The method in brief: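 CHO membranes expressing human M5 (10 µg protein/well) with 0.3 nM [3H]NMS and analog (1 nM–100 µM) in 50 mM Tris-HCl pH 7.4, 2 h at 25 °C. Filtered on GF/B, counted by scintillation. IC50 converted to Ki; three independent experiments in duplicate.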

Sequence of Muscarinic acetylcholine receptor M3 (P20309 whole entry): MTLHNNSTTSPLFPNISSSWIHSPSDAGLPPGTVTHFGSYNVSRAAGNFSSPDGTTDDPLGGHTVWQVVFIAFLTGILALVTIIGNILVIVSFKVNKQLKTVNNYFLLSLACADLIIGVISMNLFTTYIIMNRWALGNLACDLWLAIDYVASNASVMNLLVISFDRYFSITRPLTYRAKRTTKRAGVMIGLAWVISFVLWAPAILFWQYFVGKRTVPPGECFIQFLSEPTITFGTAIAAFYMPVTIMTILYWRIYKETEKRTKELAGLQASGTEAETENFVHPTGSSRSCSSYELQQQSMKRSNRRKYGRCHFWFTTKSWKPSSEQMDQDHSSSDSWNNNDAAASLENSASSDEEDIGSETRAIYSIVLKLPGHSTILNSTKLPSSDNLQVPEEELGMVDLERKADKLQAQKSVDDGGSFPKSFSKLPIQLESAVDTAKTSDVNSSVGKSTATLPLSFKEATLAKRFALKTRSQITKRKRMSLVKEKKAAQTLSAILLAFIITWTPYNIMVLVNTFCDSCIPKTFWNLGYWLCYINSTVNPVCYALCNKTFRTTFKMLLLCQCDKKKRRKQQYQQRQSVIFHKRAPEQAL

For the compound `O=C(OC1CN2CCC1CC2)N(CCc1ccc(F)cc1)c1ccccc1` (racemic), the Imax in assay [1] was 99.9%; in assay [4] it was 100%; in assay [7], 99.8%. Further, the Ratio Ki amounted to 5 in assay [2] and 1.1 in assay [5]. Moreover, the Ki in assay [3] was 2.6 nM; in assay [6], 13 nM; in assay [8] it was 1.8 nM.
